ChEMBL document CHEMBL4007447, “Synthesis, biological evaluation and molecular docking study of N-(2-methoxyphenyl)-6-((4-nitrophenyl)sulfonyl)benzamide derivatives as potent HIV-1 Vif antagonists” (Eur J Med Chem, 2017)
In brackets after ≈: the same amount, converted by molar mass. Activity calls are given as the source filed them. No cut-off for these calls is given here.

What was measured:
[1] = Stability of the compound in pH 4 buffer solution at 100 uM after 180 hrs by HPLC analysis; assay type: physicochemical; conditions: read-out: Stability
[2] = Cytotoxicity against human H9 cells assessed as reduction in cell viability after 7 days by MTT assay; assay type: cell-based
Outline: (§1)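 MTT viability assay. H9 at 4×10^4 cells/well or PHA-stimulated PBMCs at 5×10^5 cells/well were incubated with serially diluted compound at 37 °C, 5% CO2 for seven days before MTT read-out. CC50 was calculated; mean ± standard deviation of three separate experiments.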

[3] = system: Human immunodeficiency virus 1; test: Antiviral activity against HIV1 subtype B NL4-3 infected in human H9 cells assessed as reduction in p24 level after 7 days by ELISA; assay type: functional, cell-based; conditions: Human immunodeficiency virus 1, subtype B NL4-3, H9, 168 h
Outline: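 H9 cells infected with NL4-3 at MOI 0.03 for 2 h, washed three times, then seeded at 4×10^4 cells/well with serially diluted compound. Incubated 7 days; supernatant p24 measured by in-house ELISA and EC50 calculated. Three separate experiments, mean ± standard deviation.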

[4] = Therapeutic index, ratio of CC50 for human H9 cells to EC50 for HIV1 subtype B NL4-3 infected in human H9 cells
Outline: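 Ratio of CC50 to EC50, both measured in H9 cells: MTT cytotoxicity over seven days, and p24 ELISA after 7 days of NL4-3 infection at MOI 0.03.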

[5] = Aqueous solubility in water after 24 to 72 hrs by HPLC based shake flask method; assay type: physicochemical
Outline: (§2)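 Equilibrium shake-flask solubility: excess compound placed in water, methanol, ethanol, acetonitrile, ethyl acetate or acetone and shaken 24-72 h at 25 °C. Filtered through 0.22 μm membrane, diluted, and quantified by HPLC on a C18 column with methanol/water 70/30 mobile phase and UV 251 nm. n=3, mean ± SD.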

[6] = Stability of the compound in pH 7 buffer solution at 100 uM up to 168 hrs by HPLC analysis; assay type: physicochemical; conditions: pH 7, 168 h
Outline: (§3)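 Compound added to pH 4, 7 or 9 buffers at 100 μM final and shaken at 100 rpm, 37 °C. Sampled at 0–168 h (pH 4 and 7) or 0–15 h (pH 9) and analysed by HPLC on C18 with acetonitrile/water containing 0.1% triethylamine (70/30) and UV 248 nm.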

[7] = Drug degradation in pH 9 buffer solution at 100 uM after 15 hrs by HPLC analysis; outline: as §3
[8] = system: Liver; test: Prodrug activation in human liver microsomes assessed as 2-Amino-N-(2-methoxyphenyl)-6-((4-nitrophenyl)sulfonyl)benzamide formation at 1.5 mg/ml after 20 mins in presence of NADPH by HPLC analysis; assay type: microsome
Outline: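 Prodrug (1.5 mg/mL stock, 1.5 μL) incubated with human liver microsomes in 0.1 M phosphate buffer pH 7.4 with NADPH-generating system at 37 °C for 0, 5, 10, 15, 20 and 40 min. Stopped with methanol, centrifuged, supernatant dried under nitrogen, redissolved in mobile phase, analysed by HPLC and HPLC-MS.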

[9] = system: Plasma; test: Protein binding in Sprague-Dawley rat plasma up to 30 ug/ml after 2 hrs by HPLC analysis; assay type: ADME, cell-free
Outline: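 Heparinized arterial plasma from male and female Sprague-Dawley rats incubated with compound at final 30, 20 or 5 μg/mL, 37 °C for 2 h. Free drug separated by 30 kD ultrafiltration (2000 g, 4 °C, 15 min) and measured by HPLC with UV 251 nm; binding = (Dt − Df)/Dt × 100%.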

[10] = system: Human immunodeficiency virus 1; test: Inhibition of HIV1 Vif expressed in TREX-hVif-15 cells co-expressing EYFP-N1-tagged human A3G assessed as reduction in Vif-mediated A3G degradation after 48 hrs by flow cytometry; assay type: cell-based
Outline: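 TREX-hvif-15 cells, in which Vif is under Tet-On control, were plated at 2×10^5 cells/well and grown overnight. At about 80% confluence they were transfected with EYFP-N1-hA3G. After 6 h the cells were washed, and compounds at varied concentrations were added together with doxycycline to induce Vif. Cells were trypsin-harvested 48 h post-transfection, and EYFP-positive cells were measured by flow cytometry. The no-Vif condition was set to 100%.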

[11] = system: Human immunodeficiency virus 1; test: Inhibition of HIV1 Vif expressed in TREX-hVif-15 cells co-expressing HA-tagged A3G assessed as reduction in Vif-mediated A3G degradation by measuring increase in A3G expression after 48 hrs by Western blot method; assay type: cell-based
Outline: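 TREX-hvif-15 cells were plated at 2×10^5 cells/well and transfected at about 80% confluence with pcDNA3.1-APOBEC3G-HA. At 6 h they were washed and given fresh DMEM/10% FBS, graded compound concentrations, and 0.1 µg/mL doxycycline to induce Vif. Total protein was extracted 48 h post-transfection, and HA tag, Vif and β-actin were read by western blot.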

[12] = Cytotoxicity against human PBMC assessed as reduction in cell viability after 7 days by MTT assay; assay type: cell-based; outline: as §1
[13] = system: Human immunodeficiency virus 1; test: Antiviral activity against HIV1 subtype B/C isolate KM018 infected in human PBMC assessed as reduction in p24 level after 7 days by ELISA; assay type: functional; conditions: Human immunodeficiency virus 1, subtype B/C isolate KM018, 168 h
[14] = system: Human immunodeficiency virus 1; test: Antiviral activity against HIV1 subtype B isolate SF162 infected in human PBMC assessed as reduction in p24 level after 7 days by ELISA; assay type: functional; conditions: Human immunodeficiency virus 1, subtype B isolate SF162, 168 h
[15] = system: Human immunodeficiency virus 1; test: Antiviral activity against HIV1 subtype CRF01-AE isolate TC-1 infected in human PBMC assessed as assessed as reduction in p24 level after 7 days by ELISA; assay type: functional; conditions: Human immunodeficiency virus 1, subtype CRF01-AE isolate TC-1, 168 h
[16] = system: Human immunodeficiency virus 1; test: Antiviral activity against HIV1 subtype CRF01-AE isolate WAN infected in human PBMC assessed as assessed as reduction in p24 level after 7 days by ELISA; assay type: functional; conditions: Human immunodeficiency virus 1, subtype CRF01-AE isolate WAN, 168 h
[17] = Solubility in methanol after 24 to 72 hrs by HPLC based shake flask method; assay type: physicochemical; outline: as §2
[18] = Solubility in ethanol after 24 to 72 hrs by HPLC based shake flask method; assay type: physicochemical; outline: as §2
[19] = Solubility in acetonitrile after 24 to 72 hrs by HPLC based shake flask method; assay type: physicochemical; outline: as §2
[20] = Solubility in ethylacetate after 24 to 72 hrs by HPLC based shake flask method; assay type: physicochemical; outline: as §2
[21] = Solubility in acetone after 24 to 72 hrs by HPLC based shake flask method; assay type: physicochemical; outline: as §2
[22] = system: Human immunodeficiency virus 1; test: Inhibition of HIV1 NL4-3 Vif expressed in 293T cells co-expressing HA-tagged A3G assessed as reduction in Vif-mediated A3G degradation by measuring increase in A3G expression after 48 hrs by Western blot method; assay type: cell-based
Outline: (§4)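 293T cells were plated at 2×10^5 cells/well, grown overnight, and co-transfected at about 80% confluence with pcDNA3.1-APOBEC3G-HA and pNL4-3 (Lipofectamine 2000). Medium was replaced at 6 h with DMEM/10% FBS, then compounds were added at a range of concentrations for 48 h. HA tag, Vif, p24 and β-actin (internal control) in total lysates were read by western blot.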

[23] = system: Human immunodeficiency virus 1; test: Antiviral activity against HIV1 NL4-3 infected in 293T cells expressing HA-tagged A3G assessed as reduction in Vif expression after 48 hrs by Western blot method; assay type: functional, cell-based; outline: as §4
[24] = 1-octanol/water partition co-efficient, log P of the compound after 2 hrs by shake-flask method; assay type: physicochemical
Outline: (§5)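 Octanol and water mutually pre-saturated 24 h at 37 °C; excess compound dissolved in octanol phase by sonication, centrifuged, supernatant mixed 1:1 (v/v) with aqueous phase. Shaken at 120 rpm, 37 °C for 2, 4 or 7 h; phases separated by centrifugation and quantified by HPLC, in triplicate. Log P = lg(Co/Cw).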

[25] = 1-octanol/water partition co-efficient, log P of the compound after 4 hrs by shake-flask method; assay type: physicochemical; outline: as §5
[26] = 1-octanol/water partition co-efficient, log P of the compound after 7 hrs by shake-flask method; assay type: physicochemical; outline: as §5
[27] = N-octanol/water partition co-efficient, log P of the compound in octanol to water phase ratio of 1:1 up to 7 hrs by shake-flask method; assay type: physicochemical
[28] = N-octanol/water partition co-efficient, log P of the compound in octanol to water phase ratio of 1:4 up to 7 hrs by shake-flask method; assay type: physicochemical
[29] = N-octanol/water partition co-efficient, log P of the compound in octanol to water phase ratio of 1:9 up to 7 hrs by shake-flask method; assay type: physicochemical
[30] = system: Human immunodeficiency virus 1; test: Antiviral activity against HIV1 isolate TC-1 infected in human PBMC assessed as inhibition of p24 expression up to 20 uM after 7 days by Western blot method
[31] = system: Human immunodeficiency virus 1; test: Antiviral activity against HIV1 isolate TC-1 infected in human PBMC expressing HA-tagged A3G assessed as downregulation of Vif expression after 7 days by Western blot method
[32] = system: Human immunodeficiency virus 1; test: Inhibition of HIV1 isolate TC-1 Vif infected in […]-stimulated human PBMC expressing HA-tagged A3G assessed as reduction in Vif-mediated A3G degradation up to 20 uM after 7 days by Western blot method

**Q.** Which results are given for `COc1ccccc1NC(=O)c1c(NC(=O)CN)cccc1S(=O)(=O)c1ccc([N+](=O)[O-])cc1`?
**A.** remaining at 180 h, 100 µM [1]: 50%; CC50 at 168 h [2]: 196 µM; EC50 [3]: 0.248 µM; Ratio CC50/EC50 [4]: 790; solubility thermodynamic [5]: 1730 µg/mL (≈ 3.57 mM); Stability [6]: Stable; Drug degradation [7]: > 90%; Drug metabolism [8]: Metabolite_Detected

**Q.** What does the source list for `COc1ccccc1NC(=O)c1c(N)cccc1S(=O)(=O)c1ccc([N+](=O)[O-])cc1`?
**A.** PPB [9]: Active; CC50 at 168 h [2]: ≥ 462 µM; EC50 [3]: 1.4 to 1.54 µM; Ratio CC50/EC50 [4]: 300; inhibition [10]: Dose-dependent effect; inhibition [11]: Dose-dependent effect; CC50 at 168 h [12]: > 468 µM; EC50 [13]: 17.8 µM; EC50 [14]: 17.8 µM; EC50 [15]: 0.522 µM; EC50 [16]: 2.95 µM; solubility thermodynamic [5]: 0.66 µg/mL (≈ 0.00154 mM); solubility thermodynamic [17]: 814 µg/mL (≈ 1.9 mM); solubility thermodynamic [18]: 284 µg/mL (≈ 0.664 mM); solubility thermodynamic [19]: 9090 µg/mL (≈ 21.3 mM); solubility thermodynamic [20]: 4380 µg/mL (≈ 10.2 mM); solubility thermodynamic [21]: 22400 µg/mL (≈ 52.4 mM); inhibition [22]: Dose-dependent effect; Activity [23]: Dose-dependent effect; logP at 2 h [24]: 2.41; logP at 4 h [25]: 2.4; logP at 7 h [26]: 2.4; logP at 7 h [27]: 2.4; logP at 7 h [28]: 2.53; logP at 7 h [29]: 2.55; inhibition [30]: Active; Activity [31]: Active; inhibition [32]: Active
